Screens: PubChem BioAssay, several laboratories
ADAM17 inh – ADAM17 inhibitors, primary screen, biochemical, QFRET | Disintegrin and metalloproteinase domain-containing protein 17 (Homo sapiens), P78536 | recombinant ADAM17, EDANS/DABCYL FRET peptide cleavage | inhibition, % at 6.95 µM | 370,000 tested, 0.83% active;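 active means inhibition above the mean of compounds lying between control limits plus 3 SD, set per campaign, cut at about 8.5% in these data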;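 further: 0% = DMSO-only wells as the low control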
Target sequence (P78536 215-824 limits assumed): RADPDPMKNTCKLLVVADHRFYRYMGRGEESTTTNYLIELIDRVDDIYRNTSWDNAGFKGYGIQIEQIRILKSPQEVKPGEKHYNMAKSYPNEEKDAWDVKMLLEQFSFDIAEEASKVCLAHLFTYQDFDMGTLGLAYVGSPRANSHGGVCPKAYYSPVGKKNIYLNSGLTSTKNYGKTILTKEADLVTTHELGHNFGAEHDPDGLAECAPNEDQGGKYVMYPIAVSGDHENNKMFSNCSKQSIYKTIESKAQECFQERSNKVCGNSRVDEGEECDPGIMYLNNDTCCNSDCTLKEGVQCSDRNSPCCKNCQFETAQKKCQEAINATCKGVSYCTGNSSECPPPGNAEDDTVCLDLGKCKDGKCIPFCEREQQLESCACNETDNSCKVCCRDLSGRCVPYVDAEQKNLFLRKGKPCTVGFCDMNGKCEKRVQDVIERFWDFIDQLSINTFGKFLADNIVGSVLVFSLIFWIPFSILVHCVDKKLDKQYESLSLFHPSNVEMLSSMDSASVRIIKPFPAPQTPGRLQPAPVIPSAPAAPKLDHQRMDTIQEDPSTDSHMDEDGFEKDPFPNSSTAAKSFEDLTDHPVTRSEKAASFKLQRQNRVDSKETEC
Arrestin-AP2 inh – inhibitors of beta-arrestin/AP2 binding, primary screen, biochemical, GPCR trafficking, flow cytometry; beta-arrestin 1 C-terminal peptide binding to AP2 beta2-adaptin appendage (human); FITC-arrestin peptide / GST-AP2 beads; AP2 beta2 appendage carries R879A mutation; inhibition, % at 10 µM; 340,000 tested, 0.31% active;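 active means inhibition above a set limit, near 3 SD of compounds lacking own fluorescence, cut at about 54% in these data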;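 further: plate controls were DMSO wells for no effect and 5 µM unlabelled arrestin peptide for full effect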
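system = GST-tagged AP2 beta2-adaptin appendage (R879A) on 4 µm glutathione beads | reagent = FITC-labelled arrestin peptide probe, 50 nM final | schedule = compound with beads 12 min RT, then probe 1 h RT | signal = HyperCyt-sampled flow cytometry, FL1 channel, ex 488/em 535 nm | read-out = percent response from loss of bead-bound FITC fluorescence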
ADAM10 inh – human ADAM10 inhibitors, primary screen, biochemical, QFRET, HTS; recombinant ADAM10, EDANS/DABCYL FRET peptide cleavage, 3 h; AID 720582, 2013; inhibition, % at 7 µM; 370,000 tested, 0.62% active;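 active means inhibition above a per-campaign cutoff equal to the mean of compounds falling between control-based bounds plus 3 SD, cut at about 20% in these data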;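 further: 0% = DMSO wells while the 100% control is not disclosed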
CaV13 ICDI inh – Primary screen for inhibitors of IQ motif and Ca2+-dependent inactivation inhibitor domain binding in CACNA1D, Förster resonance energy transfer in living cells, …. HEK cells, CFP/YFP FRET ICDI-IQ, plate reader, 10 min; percent FRET-ratio fall versus neutral wells. inhibition, % at 12.3 µM. 340,000 tested, 0.098% active. AID 743397;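 active means mean replicate inhibition of at least 30% and at least 1% of replicates passing that level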;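 further: 0% = median of the neutral control wells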
FAS TE block – FAS thioesterase domain inhibitors, primary screen, biochemical, fluorescence intensity, uHTS; AID 602261, 2012; 360,000 tested, 0.67% active; recombinant FAS-TE, OMFH fluorogenic substrate, fluorescence endpoint; inhibition, % at 15 µM;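 active means compounds whose normalised, plate-corrected inhibition of enzyme fluorescence in the single-dose primary screen is 50% or more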;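 further: 0% = DMSO with enzyme and 100% = substrate without enzyme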
CendR NRP1 mod – modulators of CendR peptide binding to NRP-1, primary screen, biochemical, fluorescence polarization, uHTS | FAM-RPARPAR peptide binding to NRP-1 | inhibition, % at 25 µM | 360,000 tested, 0.85% active | AID 602438, 2012;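 active means inhibition or corrected inhibition above about 18%, plus a signal ratio from 0.5 to 1.5, limit read from the data, passing the limit was not always enough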
FAS-TE conf – FAS thioesterase domain inhibitors, confirmation, biochemical, fluorescence intensity, single concentration; shares compounds with FAS TE block; recombinant FAS-TE, OMFH fluorogenic substrate; inhibition, % at 15 µM; 2,300 tested, 45% active; AID 624325, 2012;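 active means compounds inhibiting the enzyme by at least 50% at 15 µM in any one of the replicates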;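 further: 0% = enzyme with DMSO only and 100% = wells lacking enzyme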
Active calls of the source: *; / = not tested or not shown. In the library only some 2.9% were active in any assay of this set; here they are far more common.

SMILES | ADAM17 inh | Arrestin-AP2 inh | ADAM10 inh | CaV13 ICDI inh | FAS TE block | CendR NRP1 mod | FAS-TE conf
CC(C)c1ccc(NC(=O)COC(=O)CSc2nnc(N)s2)cc1 | -2 | -8 | -1 | -8 | -7 | -5 | /
Cc1ccc(CN2CC(=O)N3[C@H]4c5cc(C)ccc5OC[C@@H]4[C@H](c4ccccc4)[C@]3(C)C2=O)cc1 | 1 | 0 | 3 | -10 | 52* | -3 | 9
CCC1NC(=O)c2cc3ccccc3cc2-n2c1nc1cc(C)cc(C)c1c2=O (stereo not given) | -5 | / | -8 | -5 | -2 | -9 | /
CCCCS(=O)(=O)N1CCN(C(=O)C(=O)c2cccc(C(F)(F)F)c2)CC1 | 0 | / | 0 | -11 | / | / | /
COc1ccc(Cc2cc(NCc3ccccc3)c3ncn(C(C)C)c3c2)cc1 | 8 | 15 | 19 | -10 | 27 | 19 | /
CCCCNC(=S)N1CCn2cccc2C1c1ccc(F)cc1 (stereo not given) | -4 | 36 | -2 | -7 | 19 | -12 | /
Cn1c(=O)c2c3c(sc2n2c(SCC(N)=O)nnc12)CC(C(C)(C)C)CC3 (stereo not given) | -5 | 22 | -6 | -5 | 56* | 5 | 41
O=C1c2ccc(Cl)cc2S(=O)(=O)c2cccc(C(=O)N3CCN(c4ccc(Cl)cn4)CC3)c21 | 8 | 3 | 9 | -10 | 59* | -10 | 5
CCc1cccc(C)c1NC(=O)CCCSc1nc2ccccc2s1 | 5 | 8 | 12 | -8 | 8 | 3 | /
COc1ccc(-c2[nH]n(-c3ccc([N+](=O)[O-])cc3)c(=O)c2C=NCc2ccccc2)cc1 | -4 | 0 | -13 | -22 | 54* | 10 | 1
C/C=C1\NC(=O)[C@H](C)NC(=O)[C@@H](NC(=O)[C@H](Cc2ccc(O)cc2)NC(=O)[C@@H](NC(=O)/C(C)=C/C)C(C)C)[C@@H](C)OC(=O)[C@H](CC(C)C)NC(=O)[C@@H](CCC(=O)O)NC1=O | -5 | / | -8 | -7 | -9 | -9 | /
Cc1ccc(S(=O)(=O)N2C[C@H]3C(=O)C[C@@H]4C(=O)N(c5ccccc5)C(=O)[C@@H]4[C@@H]3C[C@H]2c2cccs2)cc1 | -2 | / | 1 | -7 | 70* | 6 | 46
Cc1ccc(S(=O)(=O)Nc2cccc(-c3ccc(N4CCCCCC4)nn3)c2)cc1 | 2 | 4 | 18 | -7 | 59* | 13 | 52*
CCOC(=O)[C@]12Cc3c(cc(OC)c(OC)c3OC)[C@H]1N(C1CCCCC1)C(=O)c1cc(OC)ccc12 | -2 | / | -8 | -6 | 50* | -1 | 38
O=C(CCN1CCN(CCO)CC1)Nc1ccc(OCc2ccccc2)cc1 | 0 | -11 | -2 | -4 | -7 | 1 | /
COc1ccc2cc(/C=N/NC(=O)c3ccc(CN(c4cccc(Cl)c4Cl)S(C)(=O)=O)cc3)c(Cl)nc2c1 | -36 | 5 | -160 | -5 | 69* | -4 | 20
COC(=O)c1ccc2c(=O)n(-c3ccccc3)c(SCN3C(=O)c4ccccc4C3=O)nc2c1 | 1 | 10 | 4 | -5 | 62* | 4 | 3
COc1cc(CCc2ccccc2)c(C(=O)O)c(O)c1C/C=C(/C)CCC=C(C)C | 2 | 10 | 16 | -5 | 87* | -70 | 59*
Cc1c(C)c2ccc(OCC(=O)N3CCN(c4ccccc4)CC3)cc2oc1=O | / | -6 | / | / | 56* | 13 | 64*
CC(NC(=O)COC(=O)c1cc([N+](=O)[O-])ccc1N1CCOCC1)c1ccccc1 (stereo not given) | 4 | -9 | 1 | -7 | 73* | 3 | 85*
CCc1nnc(NC(=O)CCC(=O)N2CCN(Cc3cc(F)ccc3OC)CC2)s1 | -1 | -56 | 0 | -6 | -4 | 2 | /
O=C(COC(=O)CCc1c[nH]c2ccccc12)Nc1ccc([N+](=O)[O-])cc1 | 1 | 2 | 9 | -11 | 21 | 20 | /
COc1ccc(-c2nnc(SCC(=O)Nc3ncc(C(F)(F)F)cc3Cl)n2CC(C)C)cc1 | -6 | -18 | -10 | -3 | 79* | -16 | 81*
O=c1c2c3c(sc2n(CCN2CCOCC2)c(=O)n1C1CCCCC1)CCCCC3 | -1 | / | 5 | -1 | / | / | /
Cc1ccc(Sc2nc(C)c([N+](=O)[O-])c(C)c2C#N)cc1 | -1 | 5 | 2 | -4 | 44 | -8 | /
SMILES | ADAM17 inh | Arrestin-AP2 inh | ADAM10 inh | CaV13 ICDI inh | FAS TE block | CendR NRP1 mod | FAS-TE conf
COc1ccc(S(=O)(=O)n2ccc(-c3cnc(-c4ccccc4)s3)n2)cc1 | -78 | -4 | -225 | -6 | 58* | -11 | 42
CCCCCc1nc2sc3c(c2c(=O)n1NC(=O)c1ccc([N+](=O)[O-])cc1)CC(C)(C)OC3 | 6 | -6 | 10 | 13 | 78* | 6 | 63*
O=C(/C=C/c1cccc([N+](=O)[O-])c1)N1CCN(c2ccccc2F)CC1 | 2 | 4 | -1 | -4 | 56* | -7 | 42*
CCN1C(=O)[C@H]2[C@@H](c3ccc(C)cc3)N3C(=O)N(c4cccc(Br)c4)C(=O)[C@@]3(Cc3ccccc3)[C@H]2C1=O | 1 | 1 | 7 | -10 | 67* | -2 | 25
CCCNC(=O)/C(=C/c1cn(S(=O)(=O)N(C)C)c2ccccc12)NC(=O)c1ccc(OC)cc1 | 0 | 2 | -5 | -7 | 81* | 2 | 88*
COc1ccc([N+](=O)[O-])cc1NC(=O)CC(c1ccccc1)c1ccccc1 | 6 | -8 | 10 | -5 | 62* | 4 | 54*
O=C(CSc1nnc(NC(=O)c2ccc(F)cc2)s1)NCc1ccco1 | -11 | 34 | -15 | -6 | -4 | 13 | /
COc1ccccc1NS(=O)(=O)c1cc(NC(=O)C(C)C)ccc1N1CCCCC1 | 7 | 20 | 12 | -3 | 32 | 10 | /
